Assay results published in ChEMBL document CHEMBL5724801, “EUbOPEN Chemogenomics Library - Multiplex” (2024).
Values joined by “and” are separate entries in the source; they are usually repeats but may differ in a detail not shown here. Identical values can stand only once.

Test system: HEK-293T
Experiment: Multiplex assay against HEK293T
Assay type: toxicity, cell-based
Settings: human
How it was run: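 Hoechst33342, BioTracker Green Microtubule Cytoskeleton Dye, MitoTracker Red and Annexin V Alexa Fluor 680 were added to live cells at seeding, and imaging on a CQ1 microscope at 37°C and 5% CO2 followed compound addition. Gating by CellPathfinder machine learning separated cells into Hoechst high-intensity objects or normal cells, then normal cells into healthy, pyknosed or fragmented nuclei, then pyknosed cells into mitotic or apoptotic. Per cents of healthy-nucleus cells are reported for the tubulin, mitochondrial-mass and membrane-permeability phenotypes.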

[1] = 12 h, 1 µM, compound concentration 1 uM
[2] = 12 h, 10 µM, compound concentration 10 uM
[3] = 24 h, 1 µM, compound concentration 1 uM
[4] = 24 h, 10 µM, compound concentration 10 uM
[5] = 48 h, 1 µM, compound concentration 1 uM
[6] = 48 h, 10 µM, compound concentration 10 uM

CC(C)(C)c1ccc(S(=O)(=O)Nc2ccc(Cl)cc2C(=O)c2cc[n+]([O-])cc2)cc1 [VERCIRNON]
Population Apoptotic (%) [1]: 32% and 52%
Population Fragmented Nuclei (%) [1]: 10% and 5%
Population Healthy Nuclei (%) [1]: 77% and 84%
Population Hoechst High Intensity Objects (%) [1]: 7%
Population Membrane Permeable-Phenotype (%) [1]: 0%
Population Mitochondria Different-Phenotype (%) [1]: 33% and 51%
Population Mitotic Cells (%) [1]: 68% and 47%
Population Normal (%) [1]: 92%
Population Pyknosed Nuclei (%) [1]: 12% and 10%
Population Tubulin-Different-Phenotype (%) [1]: 21% and 22%
Total Cell Count [1]: 428 and 424
Population Apoptotic (%) [2]: 30% and 39%
Population Fragmented Nuclei (%) [2]: 6% and 4%
Population Healthy Nuclei (%) [2]: 83% and 82%
Population Hoechst High Intensity Objects (%) [2]: 6% and 5%
Population Membrane Permeable-Phenotype (%) [2]: 0% and 1%
Population Mitochondria Different-Phenotype (%) [2]: 35% and 51%
Population Mitotic Cells (%) [2]: 69% and 60%
Population Normal (%) [2]: 93% and 94%
Population Pyknosed Nuclei (%) [2]: 10% and 13%
Population Tubulin-Different-Phenotype (%) [2]: 37% and 27%
Total Cell Count [2]: 451 and 344
Population Apoptotic (%) [3]: 41% and 28%
Population Fragmented Nuclei (%) [3]: 8%
Population Healthy Nuclei (%) [3]: 81%
Population Hoechst High Intensity Objects (%) [3]: 6% and 5%
Population Membrane Permeable-Phenotype (%) [3]: 0%
Population Mitochondria Different-Phenotype (%) [3]: 21% and 32%
Population Mitotic Cells (%) [3]: 58% and 71%
Population Normal (%) [3]: 93% and 94%
Population Pyknosed Nuclei (%) [3]: 9%
Population Tubulin-Different-Phenotype (%) [3]: 15% and 16%
Total Cell Count [3]: 522 and 521
Population Apoptotic (%) [4]: 22% and 28%
Population Fragmented Nuclei (%) [4]: 10% and 7%
Population Healthy Nuclei (%) [4]: 77% and 82%
Population Hoechst High Intensity Objects (%) [4]: 3% and 5%
Population Membrane Permeable-Phenotype (%) [4]: 1% and 0%
Population Mitochondria Different-Phenotype (%) [4]: 15% and 31%
Population Mitotic Cells (%) [4]: 77% and 71%
Population Normal (%) [4]: 96% and 94%
Population Pyknosed Nuclei (%) [4]: 12% and 9%
Population Tubulin-Different-Phenotype (%) [4]: 20% and 23%
Total Cell Count [4]: 594 and 437
Population Apoptotic (%) [5]: 28% and 32%
Population Fragmented Nuclei (%) [5]: 16% and 14%
Population Healthy Nuclei (%) [5]: 76% and 81%
Population Hoechst High Intensity Objects (%) [5]: 2%
Population Membrane Permeable-Phenotype (%) [5]: 0% and 2%
Population Mitochondria Different-Phenotype (%) [5]: 16% and 14%
Population Mitotic Cells (%) [5]: 71% and 67%
Population Normal (%) [5]: 97%
Population Pyknosed Nuclei (%) [5]: 7% and 4%
Population Tubulin-Different-Phenotype (%) [5]: 13% and 12%
Total Cell Count [5]: 834 and 877
Population Apoptotic (%) [6]: 21% and 25%
Population Fragmented Nuclei (%) [6]: 13% and 12%
Population Healthy Nuclei (%) [6]: 81% and 80%
Population Hoechst High Intensity Objects (%) [6]: 3% and 2%
Population Membrane Permeable-Phenotype (%) [6]: 2% and 1%
Population Mitochondria Different-Phenotype (%) [6]: 12% and 18%
Population Mitotic Cells (%) [6]: 78% and 75%
Population Normal (%) [6]: 96% and 97%
Population Pyknosed Nuclei (%) [6]: 5% and 7%
Population Tubulin-Different-Phenotype (%) [6]: 14% and 15%
Total Cell Count [6]: 929 and 586

COC[C@@H](c1ccc(C(F)(F)F)cc1)N1CCN(C2(C)CCN(C(=O)c3c(C)ncnc3C)CC2)C[C@@H]1C.O=C(O)/C=C\C(=O)O [VICRIVIROC MALEATE]
Population Apoptotic (%) [1]: 46% and 45%
Population Fragmented Nuclei (%) [1]: 7%
Population Healthy Nuclei (%) [1]: 80%
Population Hoechst High Intensity Objects (%) [1]: 9% and 5%
Population Membrane Permeable-Phenotype (%) [1]: 0%
Population Mitochondria Different-Phenotype (%) [1]: 47% and 51%
Population Mitotic Cells (%) [1]: 53% and 54%
Population Normal (%) [1]: 90% and 94%
Population Pyknosed Nuclei (%) [1]: 12% and 11%
Population Tubulin-Different-Phenotype (%) [1]: 27% and 17%
Total Cell Count [1]: 406 and 387
Population Apoptotic (%) [2]: 44% and 62%
Population Fragmented Nuclei (%) [2]: 6% and 5%
Population Healthy Nuclei (%) [2]: 75% and 72%
Population Hoechst High Intensity Objects (%) [2]: 8% and 16%
Population Membrane Permeable-Phenotype (%) [2]: 0%
Population Mitochondria Different-Phenotype (%) [2]: 63% and 78%
Population Mitotic Cells (%) [2]: 55% and 37%
Population Normal (%) [2]: 91% and 83%
Population Pyknosed Nuclei (%) [2]: 18% and 21%
Population Tubulin-Different-Phenotype (%) [2]: 57% and 51%
Total Cell Count [2]: 315 and 265
Population Apoptotic (%) [3]: 30% and 31%
Population Fragmented Nuclei (%) [3]: 9%
Population Healthy Nuclei (%) [3]: 79% and 82%
Population Hoechst High Intensity Objects (%) [3]: 6% and 5%
Population Membrane Permeable-Phenotype (%) [3]: 0% and 1%
Population Mitochondria Different-Phenotype (%) [3]: 24%
Population Mitotic Cells (%) [3]: 69% and 68%
Population Normal (%) [3]: 93% and 94%
Population Pyknosed Nuclei (%) [3]: 10% and 8%
Population Tubulin-Different-Phenotype (%) [3]: 21% and 11%
Total Cell Count [3]: 564 and 515
Population Apoptotic (%) [4]: 34% and 60%
Population Fragmented Nuclei (%) [4]: 6% and 10%
Population Healthy Nuclei (%) [4]: 80% and 77%
Population Hoechst High Intensity Objects (%) [4]: 6% and 16%
Population Membrane Permeable-Phenotype (%) [4]: 0%
Population Mitochondria Different-Phenotype (%) [4]: 53% and 70%
Population Mitotic Cells (%) [4]: 66% and 39%
Population Normal (%) [4]: 93% and 83%
Population Pyknosed Nuclei (%) [4]: 13% and 12%
Population Tubulin-Different-Phenotype (%) [4]: 49% and 39%
Total Cell Count [4]: 406 and 310
Population Apoptotic (%) [5]: 21% and 34%
Population Fragmented Nuclei (%) [5]: 11% and 13%
Population Healthy Nuclei (%) [5]: 80% and 81%
Population Hoechst High Intensity Objects (%) [5]: 2%
Population Membrane Permeable-Phenotype (%) [5]: 1%
Population Mitochondria Different-Phenotype (%) [5]: 13% and 11%
Population Mitotic Cells (%) [5]: 78% and 65%
Population Normal (%) [5]: 97%
Population Pyknosed Nuclei (%) [5]: 7% and 5%
Population Tubulin-Different-Phenotype (%) [5]: 12% and 8%
Total Cell Count [5]: 930 and 751
Population Apoptotic (%) [6]: 38% and 53%
Population Fragmented Nuclei (%) [6]: 12% and 14%
Population Healthy Nuclei (%) [6]: 75% and 70%
Population Hoechst High Intensity Objects (%) [6]: 4% and 11%
Population Membrane Permeable-Phenotype (%) [6]: 0%
Population Mitochondria Different-Phenotype (%) [6]: 49% and 50%
Population Mitotic Cells (%) [6]: 61% and 46%
Population Normal (%) [6]: 95% and 88%
Population Pyknosed Nuclei (%) [6]: 11% and 15%
Population Tubulin-Different-Phenotype (%) [6]: 35% and 38%
Total Cell Count [6]: 559 and 394
